Key:
[1] = biological target: T1, PAD2 (Homo sapiens, UniProt Q9Y2J8); test: PAD2 inactivation kinetics; type: biochemical; conditions: for fold decrease in PAD2 potency: compared to 30a; for fold more potent PAD2 inhibitor in vitro: than BB-Cl-amidine (4b); for fold increase in PAD2 potency and selectivity: relative to Cl-amidine; for PAD2-selectivity: up to, other isozyme not named; for PAD2 potency: as compared to BB-F-amidine (4a) and BB-Cl-amidine (4b)
Method in brief: (§1)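 Purified PAD enzyme (2.0 μM) was preincubated at 37 °C with various inactivator concentrations in 50 mM HEPES pH 7.6, 10 mM CaCl2 and 2 mM DTT. Aliquots taken over time were added to the same buffer containing 10 mM BAEE, run for 15 min, then quenched in liquid nitrogen. Citrulline was measured by COLDER. k_obs came from exponential decay fits, and k_inact and K_I from saturation fits. At least duplicate.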

[2] = biological target: T1, PAD2; test: Target engagement assay with HEK293T/PAD2 cells; type: cell-based
[3] = test system: HEK293T cells; test: Cytotoxicity study; type: cell-based, human; conditions: than BB-Cl-amidine (4b)
Method in brief: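 Human HEK293T cells were plated at 2.5 × 10⁶ cells/well. Next day they were exposed for 24 h to DMSO, Triton X-100, or a range of test-compound concentrations. Viability was read by XTT absorbance at 475 nm. EC50 came from an eight-point dose-response fit with range, slope factor and background terms.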

[4] = test system: PAD4; test: PAD4 inactivation kinetics; type: biochemical
Method in brief: as §1

[5] = test system: PAD1; test: PAD1 inactivation kinetics; type: biochemical
Method in brief: as §1

[6] = test system: HEK293T/PAD2 cells; test: Cellular uptake assay; type: in vitro ADME, human
Method in brief: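 HEK293T/PAD2 cells in HBS with 2 mM CaCl2 were treated with 0.5 μM ionomycin and test compound at 25 μM, as in the target engagement protocol. Cells were scraped, washed 4× with HBS, extracted in acetonitrile by sonication for 1 h at 0 °C, then cleared, filtered and analysed by LCMS. Analyte peak area was compared with the peak area of 25 μM compound injected directly.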

[7] = as compared to BB-F-amidine (4a)
[8] = as compared to BB-Cl-amidine (4b)

T1 sequence (Q9Y2J8 whole entry): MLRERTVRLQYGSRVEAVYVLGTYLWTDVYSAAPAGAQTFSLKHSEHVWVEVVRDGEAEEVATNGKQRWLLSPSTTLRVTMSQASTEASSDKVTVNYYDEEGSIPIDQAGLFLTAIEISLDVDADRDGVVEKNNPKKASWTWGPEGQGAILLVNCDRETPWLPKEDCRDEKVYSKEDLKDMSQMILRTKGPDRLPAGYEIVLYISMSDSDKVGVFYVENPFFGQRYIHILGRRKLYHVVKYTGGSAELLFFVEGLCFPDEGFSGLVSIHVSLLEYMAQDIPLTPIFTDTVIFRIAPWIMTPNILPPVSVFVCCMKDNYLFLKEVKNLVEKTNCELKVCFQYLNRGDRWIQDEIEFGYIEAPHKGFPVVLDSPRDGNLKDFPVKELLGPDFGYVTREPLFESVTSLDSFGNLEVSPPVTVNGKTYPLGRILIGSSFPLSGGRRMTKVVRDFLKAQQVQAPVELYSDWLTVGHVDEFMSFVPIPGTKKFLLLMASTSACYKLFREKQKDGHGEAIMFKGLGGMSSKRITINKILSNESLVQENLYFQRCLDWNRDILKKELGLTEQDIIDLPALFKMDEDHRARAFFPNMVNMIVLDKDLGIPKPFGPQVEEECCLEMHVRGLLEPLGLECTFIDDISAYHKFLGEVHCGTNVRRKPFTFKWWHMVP

CCOc1cccc2c1nc([C@H](CCCNC(=N)CCl)NC(=O)c1cccc3c1C(=O)NC3)n2C [32b]
fold decrease in PAD2 potency [1]: ~ 2 fold

CCn1c([C@H](CCCNC(=N)CF)NC(=O)c2cccc3c2C(=O)NC3)nc2ccccc21 [16a]
fold increase in PAD2 inhibition ([1]; as compared to 9a): ~ 41 fold
fold increase in PAD2 inhibition [1, 7]: ~ 51 fold
occupancy of PAD2 ([2]; at 25 μM, HEK293T/PAD2 cells): roughly half as potent

CCn1c([C@H](CCCNC(=N)CF)NC(=O)c2cccc3c2C(=O)NC3)nc2c(OC)cccc21 [31a]
fold decrease in PAD2 potency [1]: 4 fold
fold more potent PAD2 inhibitor in vitro [1]: 12–50 fold
fold less cytotoxic [3]: > 30 fold

COc1ccc2c(c1)nc([C@H](CCCNC(=N)CF)NC(=O)c1cccc3c1C(=O)NC3)n2C [37a]
fold more potent PAD2 inhibitor in vitro [1]: 12–50 fold
fold less cytotoxic [3]: > 30 fold

N=C(CF)NCCC[C@H](NC(=O)c1ccc(-c2ccccc2)cc1)c1nc2ccccc2[nH]1 [4a]
fold less potent in the target engagement assay ([2]; than BB-Cl-amidine (4b)): ~ 3 fold

COc1cccc2c1nc([C@H](CCCNC(=N)CF)NC(=O)c1cccc3c1C(=O)N(C)C3)n2C [49a]
fold increase in PAD2 potency and selectivity [1]: > 100 fold
PAD2-selectivity [1]: up to 106 fold

N=C(CF)NCCC[C@H](NC(=O)c1ccccc1C(=O)O)c1nc2ccccc2[nH]1 [9a]
fold increase in PAD4 inhibition [4, 7]: 6.5 fold
PAD2 potency [1]: relatively unaffected
fold increase in PAD1 inhibition [5, 7]: 18 fold

CCn1c([C@H](CCCNC(=N)CF)NC(=O)c2ccccc2C(=O)O)nc2ccccc21 [11a]
fold increase in PAD2 inhibition [1, 7]: 26 fold

N=C(CCl)NCCC[C@H](NC(=O)c1ccccc1C(=O)O)c1nc2ccccc2[nH]1 [9b]
fold increase in PAD4 inhibition [4, 8]: 2.3 fold
PAD2 potency [1]: relatively unaffected
fold increase in PAD1 inhibition [5, 8]: 1.8 fold

N=C(CF)NCCC[C@H](NC(=O)c1cccc2c1C(=O)NC2)c1nc2ccccc2[nH]1 [14a]
fold increase in PAD4 inhibition ([4]; as compared to 9a): ~ 1.4 fold
fold increase in PAD2 inhibition ([1]; as compared to 9a): ~ 7 fold
fold increase in PAD2 inhibition [1, 7]: ~ 9 fold

CCOc1cccc2c1nc([C@H](CCCNC(=N)CF)NC(=O)c1cccc3c1C(=O)NC3)n2C [32a]
fold decrease in PAD2 potency [1]: ~ 2 fold
fold more potent PAD2 inhibitor in vitro [1]: 12–50 fold
fold less cytotoxic [3]: > 30 fold

COc1cccc2c1nc([C@H](CCCNC(=N)CF)NC(=O)c1cccc3c1C(=O)NC3)n2C [30a]
fold increase in PAD2 potency and selectivity [1]: > 100 fold
fold more potent PAD2 inhibitor in vitro [1]: 12–50 fold
PAD2-selectivity [1]: up to 106 fold
fold more compound able to enter HEK293T cells ([6]; than 41a): 6 fold
fold less cytotoxic [3]: > 30 fold

CCN1Cc2cccc(C(=O)N[C@@H](CCCNC(=N)CF)c3nc4c(OC)cccc4n3C)c2C1=O [41a]
fold increase in PAD2 inhibition [1, 7]: > 300 fold
fold increase in PAD2 potency and selectivity [1]: > 100 fold
PAD2-selectivity [1]: up to 106 fold
fold less compound internalized by the cell ([6]; than unsubstituted lactams 30a, 31a, 32a, and 37a, mass spectrometry): ~ 6 fold
